Source: PubChem BioAssay (several laboratories)
Cardio protect: protects H9c2 cardiomyocytes from peroxide injury. H2O2 injury protection, ATPLite, 2 h. 360,000 compounds, 0.63% hits. protection from H2O2 cell death, % at 20 µM;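 active = compounds giving at least 50% protection of heart cells from peroxide-induced death in the single-dose screen, raw or plate-pattern-corrected value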
PKA-R1A act: activators of PKA-R1A complex. P00514+P68181. PKA-R1A dissociation, Cy5-IP20 fluorescence polarization; scaled: DMSO 0%, 113 µM cGMP 100%. activation, % at 11.4 µM. 340,000 compounds, 0.083% hits;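 active = percent activation above the mean of all tested compounds plus 3 SD, cut at about 19% in these data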;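 also: higher means more PKAc released from R1A so a rise in polarization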
TbMetRS inhib: blocks T. brucei methionyl-tRNA synthetase activity | 360,000 compounds, 0.4% hits | inhibition, % at 11.9 µM | AID 624268 | purified T. brucei MetRS, ATP depletion, Kinase-Glo luminescence;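 active = inhibition above a per-plate cutoff of the control wells' mean inhibition plus 3 SD, cut at about 5.5% in these data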
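Material: T. brucei methionyl-tRNA synthetase, purified; reagent: substrates ATP, L-methionine and bulk Escherichia coli tRNA; dosing: 11.9 µM single point; timing: 15 min plus 2 h at 25 °C; detection: luminescence of leftover ATP; evaluation: % inhibition; control set: DMSO-only wells as low control; replicates: singlicate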
Rin1-Abl PPI inh: human Rin1-Abl interaction inhibition; P00519+Q13671; TR-FRET Rin1/Abl binding, biochemical; inhibition, % at 7.35 µM; 360,000 compounds, 0.4% hits; AID 588664; in the data active = inhibition above about 5%, passing the limit was not always enough
PKA-R2B activ: PKA-R2B complex activation; PKA-R2B holoenzyme dissociation, Cy5-IP20 fluorescence polarization; R2B truncated from residue 108, S112A mutant; 0% DMSO only, 100% 113 µM cGMP; 340,000 compounds, 0.079% hits; AID 504700; P22694+P31323; activation, % at 11.4 µM;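 active = activation above a cutoff set at the mean over all compounds plus 3 SD, cut at about 18% in these data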;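 also: higher means more holoenzyme dissociation and a rise in polarization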
Target sequence (P31323 whole entry, looked up, other chains not shown, the tested form may be a part): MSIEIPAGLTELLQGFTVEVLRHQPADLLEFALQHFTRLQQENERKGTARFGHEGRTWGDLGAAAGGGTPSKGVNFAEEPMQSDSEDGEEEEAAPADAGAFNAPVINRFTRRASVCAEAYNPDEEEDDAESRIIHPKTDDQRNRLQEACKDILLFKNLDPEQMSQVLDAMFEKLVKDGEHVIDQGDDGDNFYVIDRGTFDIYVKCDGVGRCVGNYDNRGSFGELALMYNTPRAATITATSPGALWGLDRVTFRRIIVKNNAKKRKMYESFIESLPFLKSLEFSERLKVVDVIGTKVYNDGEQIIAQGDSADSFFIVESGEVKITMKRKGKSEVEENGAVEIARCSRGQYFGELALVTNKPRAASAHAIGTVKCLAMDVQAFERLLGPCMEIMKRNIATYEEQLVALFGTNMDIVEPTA
Each line names hits and unclear results; the compound was inactive in the other large screens. Shown are actives, neighbours in structure and some others; about 1.5% of the full set was active somewhere.

Cc1[nH]c2ccc(C(=O)OCC(=O)NC3(C#N)CCCCC3)cc2c1C	none
CCOC(=O)C(=O)N(Nc1ccc(C)cc1)c1ccc(C)cc1	none
O=C(COc1ccc(F)cc1Cl)Nc1nc(-c2ccccn2)cs1	Cardio protect 61
O=C(CCc1nc2ccccc2c(=O)[nH]1)OCC(=O)N1CCc2ccccc21	Cardio protect 57
COc1cc(CNC2CCCCCCC2)c(Br)cc1OCCO	none
CSCC[C@H](NC(=O)OC(C)(C)C)C(=O)N/N=C/c1cccc2cccnc12	Cardio protect 51.8
c1ccc2c(c1)CSc1ccccc1N2	none (no result: PKA-R1A act, PKA-R2B activ)
CCOC(=O)N(C)C[C@@H]1OCc2ccccc2-c2c(n(C)c3ccccc23)C(=O)N([C@H](C)CO)C[C@H]1C	none
Cc1ccc(-c2[nH]c3cc(C(N)=O)ccc3c(=O)c2O)cc1	Cardio protect 63
COc1cccc2c1cc1c(=O)n(CC(=O)NCc3ccccn3)nc(C)n12	none
O=C(c1cccc(C(F)(F)F)c1)C1CCCN(C(=O)CN2CCOC2=O)C1 (stereo unspecified)	none
O=[N+]([O-])c1ccccc1C(=Nc1ccccc1)c1c(O)cc(O)cc1O	none
Oc1ccc(N=Nc2cccc(C(F)(F)F)c2)cc1C=Nc1ccc(N2CCOCC2)cc1	Cardio protect 76
COc1ccc(NC(=O)c2cc(-c3cc(OC)c(OC)c(OC)c3)nc3ccccc23)cc1OC	Cardio protect 63
CN(C)CCNS(=O)(=O)c1ccc(N2CCc3ccccc32)c([N+](=O)[O-])c1	none
O=S(=O)(O)c1cc(O)c2c(O)c(N=Nc3cc(Cl)ccc3O)c(S(=O)(=O)O)cc2c1	TbMetRS inhib 18.1, Rin1-Abl PPI inh 10.8
O=C(NCc1cccnc1)NC1(C(F)(F)F)Oc2ccc(Cl)cc2O1 (stereo unspecified)	Cardio protect 58
Cc1ccc(-c2oc3ccccc3c(=O)c2O)cc1	Cardio protect 74
CC1Cc2ccccc2N1C(=O)CSc1nc2c(c(=O)n(C)c(=O)n2C)n1Cc1ccccc1 (stereo unspecified)	Cardio protect 72
O=C(Nc1cc(=O)c2ccccc2o1)N1CCOCC1	none
Cc1ccc(S(=O)(=O)c2nc(/C=C/c3ccccc3)oc2N2CCC(C(N)=O)CC2)cc1	none
COc1ccc2[nH]c(=O)c(CN(C(=O)c3cccnc3)c3ccccc3)cc2c1	none
N#C/C(=C/c1cccc(O)c1)C(=O)NCc1ccc(Cl)cc1	none
Cc1cc(C)nc(-n2nc(C)cc2NC(=O)CN2CCCC2)n1	none
COC(=O)c1ccc(Cn2c(C)c(C(=O)NCc3cccs3)sc2=O)o1	Cardio protect 52 (no result: PKA-R1A act, PKA-R2B activ)
COc1ccc(-c2cc(=O)oc3c(O)c(O)ccc23)cc1	Cardio protect 63
Cc1ccccc1C(=O)/C(C#N)=N/Nc1c(C)n(C)n(-c2ccccc2)c1=O	Cardio protect 64
COc1ccc(Br)cc1C(=O)Nc1cccc(-c2nnc(-c3ccco3)o2)c1	none
c1ccc(-c2nnc(-c3ccccn3)nn2)nc1	none
COc1cccc(C(=O)Nc2cccc(-c3nnc(-c4ccco4)o3)c2)c1	Cardio protect 113.3
Cc1ccc(CNC(=O)c2ccc3c(=O)c(O)c(-c4ccc(C)cc4)[nH]c3c2)cc1	Cardio protect 59
CC(NC(=O)C(Cc1ccccc1)=NO)c1ccccc1 (stereo unspecified)	none
CCc1cccc(NC(=O)CCCN2C(=O)NC(C)(C)C2=O)c1	none
Cc1ccc(NC(=O)CCC(=O)N/N=C/c2ccccc2O)cc1	Cardio protect 52
C[C@@H](NC(=O)c1nc[nH]c1C(=O)NCC(=O)OCc1ccccc1)c1ccccc1	Cardio protect 92
COc1ccc(S(=O)(=O)N2CC=C(C(=O)NC3CCCC3)CC2)cc1	none
COc1cccc(N2CCN(C(=O)CN(C)S(=O)(=O)c3ccc4c(c3)c(=O)n(C)c(=O)n4C)CC2)c1	none
CCOC(=O)N1CCC(NC(=O)c2cc3c(-c4ccccc4F)nn(C)c3s2)CC1	Cardio protect 50
C=CCOc1ccc(C=Nc2ccc(OC)cc2)c(O)c1	Cardio protect 63
